Experimental data taken from the array DNA melting data of Ke et al. (doi:10.1101/2024.01.08.574731).

Key:
[1] = melting temperature; fluorescence melt of hairpins on a sequencing array, two-state fit, raised by 9.35 °C to match UV melts; settings: sodium 0.088 M
How it was run: (§1)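 Hairpins were imaged by Cy3 fluorescence on a sequenced MiSeq flow cell with annealed Cy3 and quencher oligos, in 50 mM Na-HEPES pH 8.0, 25 mM NaCl, in 2.5 °C steps up to 60 °C. Bootstrapped two-state fits of normalised signals gave melting temperature and folding enthalpy. Four replicates were combined by inverse variance, and fitted temperatures were raised by 9.35 °C to match UV melts.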

[2] = folding enthalpy; higher = less favourable; fluorescence melt of hairpins on a sequencing array, two-state fit; settings: sodium 0.088 M
How it was run: as §1

Sequence	Tm [1] [°C]	folding enthalpy [2] [kcal/mol]
GTGCGTTCGAAAGAACAC (((..(((....))))))	54.1	-11.7
GCAGAGGGAAACCTCCAC (..((((....))))..)	25.4	-13.7
GCTCGCGAAAGCGGAGC ((((((....))).)))	67.9	-22.9
GCGAGTGGAAACGCTTGC ((.((.(....).)).))	48.6	-22.3
GGAGGCGGAAACACCTCC (((((.(....).)))))	50.1	-39.4
GCCCACCCGAAAGGGGGC (((..(((....))))))	58.4	-17.6
GCAGCCGAAAGGCATGC ((((((....))).)))	62	-19.6
GCGTATTGACGC ((((....))))	52.9	-13.1
GCAGCCGAAAGGCGATGC ((((((....)))..)))	53.2	-14.2
GATCTTCGGCAAGATC ((((((....))))))	37.8	-28.3
GCACCGCGAAAGCGATGC (((.(((....))).)))	57.4	-43.6
GATCCATGGCTGGATC ((((((....))))))	50.5	-35.8
GTTAAAGGAAACTTTGAC ((.((((....)))).))	33.2	-16.7
GCACACGAAAGTGTTTGC ((((((....)))..)))	39.6	-13.7
CGCCAGAAATGGCG (((((....)))))	66.4	-31.5
CAACAGAAATGTTG (((((....)))))	40.8	-22.1
GATCCGGACACGGATC ((((((....))))))	66	-43.2
GGACCCGAAAGGGACTCC ((((((....)))..)))	54	-13
GATCCGACAGCGGATC ((((((....))))))	54	-34.2
GAACCCGGAAACGGATTC (((.(((....))).)))	41.5	-21
GATCAAACGTTTGATC ((((((....))))))	51	-41.4
GTTTACGGAAACGTAGAC ((.((((....)))).))	40.3	-24.7
GTTGCGCGAAAGCGAAAC (((.(((....))).)))	59.5	-27.8

Sequence	Tm [1] [°C]	folding enthalpy [2] [kcal/mol]
GCCGAGCGAAAGCGCAGC ((.(.((....)).).))	49.4	-14.4
GATCGTAAGGACGATC ((((((....))))))	53.4	-31.8
GATCCCACAAGGGATC ((((((....))))))	64.7	-30.6
GCCGGTCGAAAGACAGGC (((.(((....))).)))	69	-41.7
GTGTCCGGAAACGGATGC (..((((....))))..)	48	-25.7
GCTGGCGGAAACGTCAGC ((((.((....)).))))	61.2	-43.2
GAATCCGAAAGGATTTC ((((((....))).)))	48.6	-13.8
GATCGTGGCACGATC ((((((...))))))	59.8	-45.8
GCTCTTCGAAAGAAAGC (((.(((....))))))	36.1	-20.6
GGCCCGGGAAACCGAGCC (((.(((....))).)))	54.2	-46
ATCTGGAAACAGAT (((((....)))))	39.1	-18.3
GCTTTCGAAAGAACGAGC ((((((....)))..)))	28.9	-15.1
CGAGCGGAAACGCCATCG ((((((....)))..)))	31.9	-12.5
GCATCCGAAAGGATTGC ((((((....))).)))	53.8	-16.6
GGAGGTCGAAAGACTCC (((.(((....))))))	51.1	-21.3
GTTACCGAAAGGTGGAAC ((((((....)))..)))	28.1	-10.2
GATGGACGAAAGTCTATC (((.(((....))).)))	52.9	-30.9
GCTCGCGAAAGCGGTAGC ((((((....)))..)))	51	-15.4
GCCGTCGGAAACGATGGC (((.(((....))).)))	65.5	-41.1
GTGAGCGGAAACGCTTGC (..((((....))))..)	43.8	-16.2
GGTAGATCGAAAGATACC (((..(((....))))))	33.1	-19
GGGCATCCGAAAGGACCC (((..(((....))))))	38.6	-18.3
GTTATCGAAAGATTAAC ((((((....))).)))	29.5	-15.1

Sequence	Tm [1] [°C]	folding enthalpy [2] [kcal/mol]
GACAACGGAAACGTTGCC (.(((((....))))).)	44.9	-17.4
GTCCGCGAAAGCGGCGAC ((((((....)))..)))	67	-10.7
GACAAGCGAAAGCTCGTC (((.(((....))).)))	49.3	-21
GATCCGTGAACGGATC ((((((....))))))	60.5	-33.1
GCCAGGTCGAAAGACGGC (((..(((....))))))	53.4	-34.7
GCCGGGCGAAAGCCTCGC ((..(((....)))..))	48.3	-11.1
GTTCGTGGAAACATGAGC (.((.((....)).)).)	31.6	-18.1
GATCACCCGGTGATC ((((((...))))))	56.3	-44.2
GCACCGCCGAAAGGCTGC (((..(((....))))))	38.9	-14.7
GATCTCTTTGGAGATC ((((((....))))))	55.1	-44.5
GCTATCGAAAGATGAGC ((((((....))).)))	37.4	-27.1
GGCCTGACGAAAGTCGCC (((..(((....))))))	44	-16.3
GTCTCCGGAAACGGGGAC (((.(((....))).)))	57.7	-41.1
GATCACCGGTGTGATC ((((((....))))))	54.8	-38
GTTATACGAAAGTAAAAC (((.(((....))).)))	32.2	-20.2
GTCCCCGGAAACGGAGAC (((.(((....))).)))	47.7	-28
GATCCAGTCATGGATC ((((((....))))))	58.3	-39.8
GTGGGCGGAAACACCCAC (((((.(....).)))))	53.1	-43.3
GCTTGAACGAAAGTTAGC (((..(((....))))))	36.1	-13.7
GAGAGGCGAAAGCCCTC (((.(((....))))))	55.7	-14.2
GATGGAGGAAACTCTGTC ((..(((....)))..))	29.1	-21
GGTCTGGGAAACTAGACC (((((.(....).)))))	50.6	-41.5
GCTTACGGAAACGTAAAC (.(((((....))))).)	33.3	-17.9

Sequence	Tm [1] [°C]	folding enthalpy [2] [kcal/mol]
GATCATGCAATGATC ((((((...))))))	59.2	-46
GACTAACGAAAGTTCGTC (((.(((....))).)))	42.5	-30.5
GATAAAACGAAAGTTATC (((..(((....))))))	22.7	-9.65
CGGCGCGGAAACGCTCCG (((.(((....))).)))	56.5	-33.7
TCGATGAAAATCGA (((((....)))))	47.4	-19.5
GATCGGAACACCGATC ((((((....))))))	55.2	-39.9
GTCAAACGAAAGTTAGAC (((.(((....))).)))	44.9	-29.5
GATTCCGAAAGGAGGATC ((((((....)))..)))	30.4	-11.2
CGGGCGGAAACGCGGCCG ((((((....)))..)))	59.5	-36
CAACCAGAAATGGTTG ((((((....))))))	53.1	-29.4
GGCCCAGGAAACCGAGCC (((.(.(....).).)))	36.9	-15.7
GTCAATGGAAACATTGGC (.(((((....))))).)	48.4	-27.7
GATCGAACCCTCGATC ((((((....))))))	50.2	-39.5
GAAGCAGGAAACTGCCTC ((.((((....)))).))	34.5	-13.2
GATCGCAGTGCGATC ((((((...))))))	67.6	-30.1
GATCGCTTCGGCGATC ((((((....))))))	67.6	-35.6
GATCTATGAGTAGATC ((((((....))))))	45.5	-40.3
GCGCCGCCGAAAGGCCGC (((..(((....))))))	56.3	-15.2
GTCTCCGGAAACGAAGAC ((((.((....)).))))	41.9	-25.9
GGAGACACGAAAGTGTCC (((..(((....))))))	44.1	-8.97
GCATCCACGAAAGTGTGC (((..(((....))))))	37.6	-14.3
GCAAGCGAAAGCTGCTGC ((((((....)))..)))	67.2	-19.5
GTGGAGCGAAAGCTTCAC (((.(((....))).)))	58.1	-35.6
